# Assay results reported in ChEMBL document CHEMBL2157999, “Potent small molecule Hedgehog agonists induce VEGF expression in vitro” (Bioorg Med Chem, 2012).
# Active and inactive are the calls of the source. The calls are words filed in the database; no cut-off is given here.
# Columns and labels:
# Sonic hedgehog protein = Sonic hedgehog protein (Mus musculus, UniProt Q62226); test: Activation of Shh pathway in mouse Shh-Light II cells assessed as induction of gli1 expression after 48 hrs by […] luminescence assay; assay type: functional, cell-based
# Chain of Sonic hedgehog protein (Q62226 25-198 limits assumed): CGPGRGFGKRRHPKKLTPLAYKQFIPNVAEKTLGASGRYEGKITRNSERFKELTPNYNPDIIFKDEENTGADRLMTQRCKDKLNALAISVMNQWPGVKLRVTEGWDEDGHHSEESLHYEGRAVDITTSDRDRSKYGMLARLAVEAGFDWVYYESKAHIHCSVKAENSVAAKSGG
# Summary of the method: (§1)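 Shh-Light II cells were given compounds from DMSO stocks (final DMSO 0.1%; top concentration 1000 nm) for 48 h, then PBS-washed and lysed. Gli reporter luminescence was measured by dual-luciferase and normalized to constitutive Renilla. EC50 came from a Hill-slope fit of RLU/s versus concentration. 2–4 independent experiments, each in technical triplicate.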
# HUVEC [1] = test: Cytotoxicity against HUVEC up to 10 uM after 24 hrs by WST-1 assay; assay type: cell-based; settings: human
# Summary of the method: (§2)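 HUVEC were seeded at 7500 cells/well and exposed to a compound concentration series (<0.5% DMSO) for 24 h. WST-1 was then added and incubated 24 h. Absorbance at 440 and 650 nm was read, and the absorbance difference was plotted against concentration.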
# [2] = target: Sonic hedgehog protein (Homo sapiens) (UniProt Q15465); test: Activation of Shh pathway in human foreskin fibroblasts assessed as increase in VEGF expression after 48 hrs by ELISA
# Chain of Sonic hedgehog protein (Homo sapiens) (Q15465 24-197 limits assumed): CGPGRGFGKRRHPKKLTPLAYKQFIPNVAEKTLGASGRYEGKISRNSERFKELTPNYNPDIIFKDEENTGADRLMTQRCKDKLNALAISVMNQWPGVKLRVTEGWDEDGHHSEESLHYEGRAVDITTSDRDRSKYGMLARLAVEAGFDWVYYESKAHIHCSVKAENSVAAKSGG
# Summary of the method: (§3)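 Primary foreskin fibroblasts were plated in DMEM with 10% FBS for 24 h, washed free of nonadherent cells and reseeded at 14000 cells/well. After 72 h the medium was replaced with compound (0.1–1.0 µm range, <0.1% DMSO). Cells were held 48 h at 37 °C, 5% CO2. Three independent experiments.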
# [3] = target: Sonic hedgehog protein (Homo sapiens) (UniProt Q15465); test: Activation of Shh pathway in human foreskin fibroblasts assessed as increase in VEGF expression at 0.1 to 1 uM after 48 hrs by ELISA relative to control; summary of the method: as §3
# [4] = target: Sonic hedgehog protein (Homo sapiens) (UniProt Q15465); test: Activation of Shh pathway in human foreskin fibroblasts assessed as induction of maximum VEGF expression at 1 uM after 48 hrs by ELISA relative to control; summary of the method: as §3
# HUVEC [5] = test: Induction of HUVEC proliferation after 48 hrs by BrdU-incorporation assay; assay type: functional, cell-based; settings: Homo sapiens
# Summary of the method: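 HUVEC were seeded at 5000 cells/well. After 24 h the medium was swapped for a compound dilution series (≤0.5% DMSO) and incubated 48 h. BrdU incorporation was read by chemiluminescent ELISA.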
# HUVEC [6] = test: Induction of angiogenesis in HUVEC assessed as formation of cell sprouts after 48 hrs by 3D spheroid angiogenesis assay; settings: Homo sapiens
# HUVEC [7] = test: Cytotoxicity against HUVEC after 24 hrs by WST-1 assay; assay type: cell-based; settings: Homo sapiens; summary of the method: as §2
# [8] = target: Sonic hedgehog protein (Homo sapiens) (UniProt Q15465); test: Activation of Shh pathway in human foreskin fibroblasts assessed as induction of maximum VEGF expression at 0.5 uM after 48 hrs by ELISA relative to control; summary of the method: as §3
# [9] = target: Sonic hedgehog protein (Mus musculus) (UniProt Q62226); test: Activation of Shh pathway in mouse Shh-Light II cells assessed as induction of gli1 expression at 1 uM after 48 hrs by […] luminescence assay; assay type: functional, cell-based; summary of the method: as §1
# [10] = Ratio of compound IC50 to SAG IC50 for HUVEC; assay type: ADME, cell-based; settings: human, HUVEC cells; read-out: Ratio IC50
Activity [9],Compound,Activity (HUVEC [5]),Activity (HUVEC [6]),further results
,CN[C@H]1CC[C@H](N(Cc2cccc(-c3ccncc3)c2)C(=O)c2sc3cc(F)ccc3c2Cl)CC1,inactive,inactive,EC50 (Sonic hedgehog protein): 176 nM; Activity (HUVEC [1]): Non-toxic; Activity [2]: Dose-dependent effect; fold change (FC) [3]: 7; Activity [4]: 32.2 pg/mL
,CN[C@H]1CC[C@H](N(Cc2cccc(-c3ccncc3)c2)C(=O)c2sc3ccccc3c2Cl)CC1,inactive,inactive,EC50 (Sonic hedgehog protein): 8.8 nM; Activity (HUVEC [1]): Non-toxic; IC50 (HUVEC [7]): 22000 nM; Activity [2]: Dose-dependent effect; fold change (FC) [3]: 7; Activity [8]: 29.6 pg/mL
inactive,O=C(c1sc2ccccc2c1Cl)N(Cc1ccco1)C1CCNCC1,inactive,inactive,
inactive,O=C(c1sc2cccc(Cl)c2c1Cl)N(Cc1ccco1)C1CCNCC1,inactive,inactive,
inactive,CCOc1cc(C(=O)N(Cc2cccc(-c3ccncc3)c2)[C@H]2CC[C@H](NC)CC2)cc(OCC)c1OCC,inactive,inactive,
,CN[C@H]1CC[C@H](N(Cc2cccc(-c3ccncc3)c2)C(=O)c2[nH]c3ccccc3c2Cl)CC1,inactive,inactive,EC50 (Sonic hedgehog protein): 118 nM; Activity (HUVEC [1]): Non-toxic
inactive,CN[C@H]1CC[C@H](N(Cc2cccc(-c3ccncc3)c2)C(=O)c2oc3ccccc3c2C)CC1,inactive,inactive,
inactive,O=C(c1sc2cccc(Cl)c2c1Cl)N(Cc1cccc(-c2ccncc2)c1)C1CCNCC1,inactive,inactive,
inactive,CN[C@H]1CC[C@H](N(Cc2cccc(-c3ccncc3)c2)C(=O)c2sc3cc(Cl)ccc3c2Cl)CC1,inactive,inactive,
inactive,O=C(c1sc2ccccc2c1Cl)N(Cc1cccc(-c2ccncc2)c1)C1CCNCC1,inactive,inactive,
,CN[C@H]1CC[C@@H](N(Cc2cccc(-c3ccncc3)c2)C(=O)c2sc3cccc(Cl)c3c2Cl)CC1,inactive,inactive,EC50 (Sonic hedgehog protein): 7.6 nM; Activity (HUVEC [1]): Non-toxic
inactive,O=C(c1sc2cc(F)ccc2c1Cl)N(Cc1cccc(-c2ccncc2)c1)C1CCNCC1,inactive,inactive,
inactive,CC(=O)Nc1ccc(CN(C(=O)c2sc3cccc(Cl)c3c2Cl)C2CCNCC2)cc1,inactive,inactive,
inactive,CN[C@H]1CC[C@H](N(Cc2cccc(-c3ccncc3)c2)C(=O)c2cc3ccccc3s2)CC1,inactive,inactive,
inactive,CC(=O)Nc1ccc(CN(C(=O)c2sc3ccccc3c2Cl)C2CCNCC2)cc1,inactive,inactive,
inactive,CN[C@H]1CC[C@H](N(Cc2ccnc3ccccc23)C(=O)c2sc3ccccc3c2Cl)CC1,inactive,inactive,

Activity [9],Compound,Activity (HUVEC [5]),Activity (HUVEC [6]),further results
inactive,N#Cc1ccc(CN(C(=O)c2sc3cccc(Cl)c3c2Cl)C2CCNCC2)cc1,inactive,inactive,
inactive,Cc1c(C(=O)N(Cc2ccco2)C2CCNCC2)oc2ccccc12,inactive,inactive,
inactive,O=C(c1sc2ccccc2c1Cl)N(Cc1cccs1)C1CCNCC1,inactive,inactive,
,CN[C@H]1CC[C@@H](N(Cc2cccc(-c3ccncc3)c2)C(=O)c2sc3ccccc3c2Cl)CC1,inactive,inactive,EC50 (Sonic hedgehog protein): 61.8 nM; Activity (HUVEC [1]): Non-toxic; Activity [2]: Dose-dependent effect; fold change (FC) [3]: 7; Activity [4]: 23.8 pg/mL
,CN[C@H]1CC[C@H](N(Cc2cccc(-c3ccncc3)c2)C(=O)c2sc3cccc(Cl)c3c2Cl)CC1,inactive,inactive,EC50 (Sonic hedgehog protein): 21.9 nM; Activity (HUVEC [1]): Non-toxic; IC50 (HUVEC [7]): 250000 nM; selectivity ratio [10]: 10; Activity [2]: Dose-dependent effect; fold change (FC) [3]: 7; Activity [4]: 32.4 pg/mL
inactive,N#Cc1ccc(CN(C(=O)c2sc3cc(F)ccc3c2Cl)C2CCNCC2)cc1,inactive,inactive,
inactive,CC(=O)Nc1ccc(CN(C(=O)c2sc3cc(F)ccc3c2Cl)C2CCNCC2)cc1,inactive,inactive,
inactive,N#Cc1ccc(CN(C(=O)c2sc3ccccc3c2Cl)C2CCNCC2)cc1,inactive,inactive,
inactive,CN[C@H]1CC[C@H](NCc2cccc(-c3ccncc3)c2)CC1,inactive,inactive,
inactive,Cc1c(C(=O)N(Cc2cccs2)C2CCNCC2)oc2ccccc12,inactive,inactive,
inactive,O=C(c1sc2cc(F)ccc2c1Cl)N(Cc1ccco1)C1CCNCC1,inactive,inactive,
inactive,O=C(c1sc2ccccc2c1Cl)N(Cc1ccnc2ccccc12)C1CCNCC1,inactive,inactive,
inactive,CN[C@H]1CC[C@H](N(Cc2ccncc2)C(=O)c2sc3ccccc3c2Cl)CC1,inactive,inactive,
,CN[C@H]1CC[C@H](N(Cc2cccc(-c3ccncc3)c2)C(=O)c2ccc(-c3ccccc3)o2)CC1,inactive,inactive,EC50 (Sonic hedgehog protein): 53.8 nM; Activity (HUVEC [1]): Non-toxic
inactive,O=C(c1sc2ccccc2c1Cl)N(Cc1cccc(Br)c1)C1CCNCC1,inactive,inactive,
inactive,CC(=O)Nc1ccc(CN(C(=O)c2oc3ccccc3c2C)C2CCNCC2)cc1,inactive,inactive,
